Reference: article PMC3390648 (The Journal of Biological Chemistry, 2012)
Ends that are not written are not given here.

Legend:
human primase = target: T1, human primase (Homo sapiens, UniProt P49642+P49643); assay: Fluorescence polarization; type: binding; settings: 25 °C, 25 mM HEPES, pH 7.2, 250 mM KCl, 1 mM TCEP, 30 nM fluorescein-labeled peptide, mean of three independent experiments
T1 sequence (P49643 1-462): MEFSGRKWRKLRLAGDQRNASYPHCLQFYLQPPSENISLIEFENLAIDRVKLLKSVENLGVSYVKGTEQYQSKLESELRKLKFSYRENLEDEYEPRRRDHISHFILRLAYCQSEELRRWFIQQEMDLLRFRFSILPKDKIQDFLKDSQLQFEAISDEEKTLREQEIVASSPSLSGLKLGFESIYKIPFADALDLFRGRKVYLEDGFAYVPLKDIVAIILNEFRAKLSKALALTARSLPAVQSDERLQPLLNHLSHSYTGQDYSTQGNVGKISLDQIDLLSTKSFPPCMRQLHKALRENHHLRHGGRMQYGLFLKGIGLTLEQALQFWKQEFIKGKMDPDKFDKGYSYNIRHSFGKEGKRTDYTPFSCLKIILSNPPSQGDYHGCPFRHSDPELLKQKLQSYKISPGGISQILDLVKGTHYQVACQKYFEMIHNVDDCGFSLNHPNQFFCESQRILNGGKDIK
T1 sequence (P49642 1-420 K72A/M73A partner): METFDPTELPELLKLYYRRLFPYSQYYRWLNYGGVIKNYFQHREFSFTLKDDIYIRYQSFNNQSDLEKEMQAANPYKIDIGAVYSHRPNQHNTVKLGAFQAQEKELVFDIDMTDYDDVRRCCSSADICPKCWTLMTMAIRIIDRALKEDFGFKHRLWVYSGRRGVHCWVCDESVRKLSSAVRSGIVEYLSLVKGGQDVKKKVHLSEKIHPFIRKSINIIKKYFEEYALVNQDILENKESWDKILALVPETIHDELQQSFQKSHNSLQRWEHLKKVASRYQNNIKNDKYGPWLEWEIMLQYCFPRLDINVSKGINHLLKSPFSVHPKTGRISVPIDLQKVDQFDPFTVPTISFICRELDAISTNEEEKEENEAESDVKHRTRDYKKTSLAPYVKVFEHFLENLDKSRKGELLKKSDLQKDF
Procedure, shortened: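 Peptide was human pol α 1445–1462 (wild type or point mutant), synthesized with an N-terminal fluorescein. Human primase was His-Prim1(1–420; K72A/M73A) with Prim2(1–462), made in E. coli and purified by Co-NTA, heparin, TEV cleavage and gel filtration. Serial protein dilutions were read at λex 485/λem 520 nm, 200 flashes per well. Gain was set against fluorescein (35 mP). Curves were fitted by Monte Carlo fitting.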

yeast primase [1] = assay: GST pulldown with yeast primase; type: binding; settings: mutation to alanine of Phe1463
Procedure, shortened: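 GST-Pol1 1453–1468, wild type or single alanine mutants, was expressed in E. coli BL21(DE3). An excess was bound to glutathione-Sepharose and washed in 25 mM HEPES pH 7.0, 250 mM KCl, 1% BSA, 0.1% NP-40, 1 mM TCEP. Beads were incubated with 20 μM yeast primase (Pri1(1–409)/Pri2(49–513)) for 2 h at 4 °C, then washed, ending with a BSA-free wash. Bound protein was read by SDS-PAGE with Coomassie staining.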

yeast primase [2] = assay: Binding of pol1 C-terminal peptide to yeast primase; settings: qualitative statement of abstract; method not given
Pri1-Pri2 primase = assay: Analytical gel filtration, assembly with primase; type: binding, yeast; settings: Superdex 200 10/300 GL, 14 μM complex, 25 mM HEPES, pH 7.2, 250 mM KCl, 5% glycerol, 0.5 mM TCEP; equimolar, 4 °C, 30 min
Procedure, shortened: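 Yeast primase Pri1(1–409)/His-Pri2(49–513) or the ΔCTD form Pri2(49–335), and Pol1 CTD(1263–1468)/His-Pol12(246–705), were expressed in E. coli Rosetta2(DE3). They were purified by Co-NTA, heparin, TEV tag cleavage and gel filtration. Equimolar partners were mixed for 30 min at 4 °C, and 100 μl was injected at 0.5 ml/min. Fractions were read by SDS-PAGE with Coomassie staining.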

Pol12 = assay: Immunoprecipitation and immunoblotting, Pol12; type: cell-based, Saccharomyces cerevisiae; settings: diploid yeast, anti-HA beads, native cell extracts, immunoblotting

Molecule: F1455A (GYSEVNLSKLAAGCAVKS; also: fluorescein label, position not given here)
- level of binding (human primase): did not display a measurable level of binding

Molecule: F1463A (GRRYVDMTSIADFMLN; also: GST fusion, N-terminal)
- interaction with primase (abstract summary, in vitro) (yeast primase [1]): abrogates the interaction with the primase

Molecule: GRRYVDMTSIFDFMLN [pol1 peptide]
- binding to primase (yeast primase [2]): binds primase with high affinity

B1: CTD-Pol12: yeast Pol1 (1263–1468) with His-tagged Pol12 (246–705) (protein)
chain 1: NLQPLETTITDVERFKDTVTLELSCPSCDKRFPFGGIVSSNYYRVSYNGLQCKHCEQLFTPLQLTSQIEHSIRAHISLYYAGWLQCDDSTCGIVTRQVSVFGKRCLNDGCTGVMRYKYSDKQLYNQLLYFDSLFDCEKNKKQELKPIYLPDDLDYPKEQLTESSIKALTEQNRELMETGRSVVQKYLNDCGRRYVDMTSIFDFMLN
chain 2: KFRTMRQNLQEASDVLDDQIESFTKIIQNHYKLSPNDFADPTIQSQSEIYAVGRIVPDSPTYDKFLNPESLSLETSRMGGVGRRVRLDLSQVNELSFFLGQIVAFKGKNANGDYFTVNSILPLPYPNSPVSTSQELQEFQANLEGSSLKVIVTCGPYFANDNFSLELLQEFIDSINNEVKPHVLIMFGPFIDITHPLIASGKLPNFPQFKTQPKTLDELFLKLFTPILKTISPHIQTVLIPSTKDAISNHAAYPQASLIRKALQLPKRNFKCMANPSSFQINEIYFGCSNVDTFKDLKEVIKGGTTSSRYRLDRVSEHILQQRRYYPIFPGSIRTRIKPKDVSTKKETNDMESKEEKVYEHISGADLDVSYLGLTEFVGGFSPDIMIIPSELQHFARVVQNVVVINPGRFIRATGNRGSYAQITVQCPDLEDGKLTLVEGEEPVYLHNVWKRARVDLIAS
modifications: left off: His tag, end not stated, cleaved
- complex formation with primase (Pri1-Pri2 primase): eluted as a single peak

B2: Pol1: wild-type catalytic subunit of yeast pol α (protein)
chain: MSSKSEKLEKLRKLQAARNGTSIDDYEGDESDGDRIYDEIDEKEYRARKRQELLHDDFVVDDDGVGYVDRGVEEDWREVDNSSSDEDTGNLASKDSKRKKNIKREKDHQITDMLRTQHSKSTLLAHAKKSQKKSIPIDNFDDILGEFESGEVEKPNILLPSKLRENLNSSPTSEFKSSIKRVNGNDESSHDAGISKKVKIDPDSSTDKYLEIESSPLKLQSRKLRYANDVQDLLDDVENSPVVATKRQNVLQDTLLANPPSAQSLADEEDDEDSDEDIILKRRTMRSVTTTRRVNIDSRSNPSTSPFVTAPGTPIGIKGLTPSKSLQSNTDVATLAVNVKKEDVVDPETDTFQMFWLDYCEVNNTLILFGKVKLKDDNCVSAMVQINGLCRELFFLPREGKTPTDIHEEIIPLLMDKYGLDNIRAKPQKMKYSFELPDIPSESDYLKVLLPYQTPKSSRDTIPSDLSSDTFYHVFGGNSNIFESFVIQNRIMGPCWLDIKGADFNSIRNASHCAVEVSVDKPQNITPTTTKTMPNLRCLSLSIQTLMNPKENKQEIVSITLSAYRNISLDSPIPENIKPDDLCTLVRPPQSTSFPLGLAALAKQKLPGRVRLFNNEKAMLSCFCAMLKVEDPDVIIGHRLQNVYLDVLAHRMHDLNIPTFSSIGRRLRRTWPEKFGRGNSNMNHFFISDICSGRLICDIANEMGQSLTPKCQSWDLSEMYQVTCEKEHKPLDIDYQNPQYQNDVNSMTMALQENITNCMISAEVSYRIQLLTLTKQLTNLAGNAWAQTLGGTRAGRNEYILLHEFSRNGFIVPDKEGNRSRAQKQRQNEENADAPVNSKKAKYQGGLVFEPEKGLHKNYVLVMDFNSLYPSIIQEFNICFTTVDRNKEDIDELPSVPPSEVDQGVLPRLLANLVDRRREVKKVMKTETDPHKRVQCDIRQQALKLTANSMYGCLGYVNSRFYAKPLAMLVTNKGREILMNTRQLAESMNLLVVYGDTDSVMIDTGCDNYADAIKIGLGFKRLVNERYRLLEIDIDNVFKKLLLHAKKKYAALTVNLDKNGNGTTVLEVKGLDMKRREFCPLSRDVSIHVLNTILSDKDPEEALQEVYDYLEDIRIKVETNNIRIDKYKINMKLSKDPKAYPGGKNMPAVQVALRMRKAGRVVKAGSVITFVITKQDEIDNAADTPALSVAERAHALNEVMIKSNNLIPDPQYYLEKQIFAPVERLLERIDSFNVVRLSEALGLDSKKYFRREGGNNNGEDINNLQPLETTITDVERFKDTVTLELSCPSCDKRFPFGGIVSSNYYRVSYNGLQCKHCEQLFTPLQLTSQIEHSIRAHISLYYAGWLQCDDSTCGIVTRQVSVFGKRCLNDGCTGVMRYKYSDKQLYNQLLYFDSLFDCEKNKKQELKPIYLPDDLDYPKEQLTESSIKALTEQNRELMETGRSVVQKYLNDCGRRYVDMTSIFDFMLN
modifications: left off: 6HA, end not stated, kept
- association with Pol12 (Pol12): all associated equally well with Pol12
